LEDGF integ inh = blockers of LEDGF/p75-dependent integrase strand transfer – biochemical, TR-FRET, high throughput, primary screen; inhibition, % at 3.7 µM; TR-FRET IN-LEDGF/p75 DNA integration, Eu/Cy5; HIV-1 integrase (with human LEDGF/p75); 370,000 compounds, 0.64% hits; AID 743269, 2014;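 active = inhibition above the screen-wide mean plus 3 SD, cut at about 13% in these data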;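 also: signal is the Cy5 over europium emission ratio at 671 and 618 nm; 0% = plate median of compound wells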
ARFGAP1 inh = inhibitors of rat ARFGAP1 GAP activity, primary screen, biochemical, fluorescence polarization, GDP tracer | 360,000 compounds, 0.26% hits | ADP-ribosylation factor GTPase-activating protein 1 (Rattus norvegicus), Q62848 | Arfgap1-stimulated ARF1 GTP hydrolysis, GDP FP detection | inhibition, % at 16.5 µM;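 active = inhibition above a per-plate limit, mean inhibition of low control wells plus 3 SD, cut at about 25% in these data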;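 also: 0% = DMSO wells with enzyme and 100% = wells lacking Arfgap1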
Target sequence (Q62848 1-136 limits assumed): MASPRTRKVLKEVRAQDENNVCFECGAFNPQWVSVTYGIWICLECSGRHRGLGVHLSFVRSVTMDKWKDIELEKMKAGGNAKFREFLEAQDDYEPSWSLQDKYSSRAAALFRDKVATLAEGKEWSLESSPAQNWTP
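Material: truncated rat Arfgap1 GAP domain; Incubation: compound-enzyme preincubation 20 min, reaction 120 min, detection 60 min, 25 °C; Read-out: percent inhibition of Arfgap1-stimulated GTP hydrolysis; Technique: FP, GDP Alexa 633 tracer displaced from anti-GDP antibody, 620/688 nm; Controls: No-Arfgap1 wells (100%) versus DMSO full-reaction wells (0%); Replication: single well per compound.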
TDP2 absorb = human TDP2 enzyme inhibitors, primary screen, biochemical, epi absorbance, recombinant enzyme; inhibition, % at 12.8 µM; Tyrosyl-DNA phosphodiesterase 2 (Homo sapiens), O95551; 370,000 compounds, 0.34% hits; T5PNP hydrolysis, p-nitrophenol absorbance 415 nm;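 active = inhibition above the mean of all tested compounds plus 3 SD, set per campaign, cut at about 25% in these data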;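 also: 0% = DMSO with enzyme and 100% = buffer with substrate but no TDP2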
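System – recombinant human TDP2 · Quantity – TDP2 enzyme at 120 nM final · Doses – single concentration, 12.8 µM nominal, with 1% DMSO · Incubation – 2 h at 37 °C · Measured by – epi absorbance of p-nitrophenol freed from T5PNP by hydrolysis · Read-out – % inhibition relative to enzyme-containing and enzyme-free wells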
ASAP1 GAP inh = inhibitors of human ASAP1 ArfGAP activity, primary screen, biochemical, fluorescence polarization; Arf-GAP with SH3 domain, ANK repeat and PH domain-containing protein 1 (Homo sapiens), …; ASAP1-stimulated ARF1 GTP hydrolysis, GDP FP detection; inhibition, % at 16.5 µM; 360,000 compounds, 0.19% hits; AID 624377, 2012; in the data active = inhibition above about 25%;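 also: 0% = vehicle with enzyme and substrate and 100% = no enzyme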
MBD2 inh = inhibitors of MBD2 binding to methylated DNA, primary screen, biochemical, TR-FRET, DNA-binding domain, human | MBD2 binding to methylated oligonucleotide | 370,000 compounds, 0.31% hits | Methyl-CpG-binding domain protein 2 (Homo sapiens), Q9UBB5 | inhibition, % at 4.4 µM; in the data active = inhibition above about 13%
Target sequence (Q9UBB5 whole entry, looked up, the tested form may be a part): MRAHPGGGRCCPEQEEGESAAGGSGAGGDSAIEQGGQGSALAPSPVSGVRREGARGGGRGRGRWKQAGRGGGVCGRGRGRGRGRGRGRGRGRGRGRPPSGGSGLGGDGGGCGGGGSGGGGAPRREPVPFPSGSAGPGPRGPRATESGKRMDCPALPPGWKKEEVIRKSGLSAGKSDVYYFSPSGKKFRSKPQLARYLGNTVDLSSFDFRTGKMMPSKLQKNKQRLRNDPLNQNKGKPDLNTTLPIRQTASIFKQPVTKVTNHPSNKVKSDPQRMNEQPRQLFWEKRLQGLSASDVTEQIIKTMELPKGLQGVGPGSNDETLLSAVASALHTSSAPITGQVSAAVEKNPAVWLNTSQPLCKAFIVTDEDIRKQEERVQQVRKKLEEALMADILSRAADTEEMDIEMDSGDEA
UHRF1 binding = UHRF1 methylated DNA binding inhibitors, primary screen, counter-screen for MBD2 inhibitor project, biochemical, TR-FRET, human UHRF1, single concentration; E3 ubiquitin-protein ligase UHRF1 (Homo sapiens), Q96T88; UHRF1 binding to methylated oligo; inhibition, % at 4.4 µM; 370,000 compounds, 0.75% hits; in the data active = inhibition above about 21%;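 also: UHRF1 SRA domain binding a hemimethylated CpG hairpin DNA probe; 0% = median of test compound wells and 100% = reference inhibitor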
Starred values were filed as active, the others as inactive; . = no result given. A selection: hits, their analogues and other compounds. The true share with any hit is near 2%.

SMILES | LEDGF integ inh | ARFGAP1 inh | TDP2 absorb | ASAP1 GAP inh | MBD2 inh | UHRF1 binding
CC(CNC(=O)CC[C@H]1O[C@@H](n2cnc3c(NC(=O)c4ccccc4)ncnc32)[C@H](O)[C@@H]1O)c1ccccc1 (some centres undefined) | 1 | 11 | -9 | -3 | 0 | 27*
COc1ccccc1N1C(=N)S/C(=C\c2ccc(-c3ccccc3C(=O)O)o2)C1=O | 0 | 0 | 11 | 1 | -2 | 2
CN(CCOC(=O)CC1C=CCC1)C1CN(Cc2cn(Cc3ccccc3Cl)nn2)S(=O)(=O)C1 (centres undefined) | -1 | . | 2 | . | 0 | 2
Cc1ccc(S(=O)(=O)NC2=NCN(CCOC(=O)c3ccc([N+](=O)[O-])cc3)CN2)cc1 | 3 | -2 | -10 | 16 | 2 | 60*
COc1ccc(S(=O)(=O)Nc2cc(Sc3ncn[nH]3)c(O)c3ccccc23)cc1 | 45* | -4 | 65* | 18 | -6 | 1
c1ccc(CCNc2nc(-c3cccnc3)cs2)cc1 | -1 | 18 | -2 | -5 | -4 | 49*
O=C(N/N=C/C=C/c1ccccc1[N+](=O)[O-])c1ccncc1 | 2 | 9 | -16 | 5 | 1 | 2
CCC(C)N(C(=O)CCC(=O)Nc1cc(C)on1)C(C(=O)NC(C)(C)C)c1ccccc1Cl (centres undefined) | -1 | 7 | -14 | -6 | 2 | 0
COCCCNC(=O)C[C@H]1C[C@@]2(C(=O)OC)C(=C[C@H](COCc3ccccc3)O[C@@H]2C)N(CCc2ccc(OC)c(OC)c2)C1=O | 4 | . | -4 | . | -2 | 0
COC(=O)c1ccc2nc(-c3ccco3)c(Cc3ccc(C)cc3)n2c1 | 1 | -7 | -2 | -5 | 10 | 23*
O=C(Nc1c(-c2ccc(F)cc2)nc2ncccn12)c1ccccc1 | -3 | . | 3 | . | -4 | 0
CC(C(=O)N1CCCCC1)N(C)CC(=O)Nc1ccc(Cl)cc1 (centres undefined) | -2 | 3 | 6 | -1 | 1 | 0
CCC(C)N(c1nc(C)nc2c1nnn2Cc1ccccc1)C(C)CC (centres undefined) | 4 | . | 2 | . | 2 | -3
O=C(N/N=C/c1ccc([N+](=O)[O-])o1)c1cc2ccccc2o1 | 11 | -5 | -5 | 5 | -8 | 1
CCCOC(=O)CCCCCCCCC(O)CN1CCCCC1 (centres undefined) | 1 | 3 | -5 | 5 | 11 | 23*
COc1cc2c(C(F)(F)F)c(-c3ccc(C#N)cc3)oc(=O)c2cc1OC | -3 | 1 | -2 | 5 | -6 | -1
CN(CCO)c1cccc2c1S(=O)(=O)N(Cc1cn(Cc3ccc(F)cc3)nn1)Cc1ccccc1O2 | 0 | . | 0 | . | -3 | -2
S=C(Nc1ccc(Br)cc1)OC1CCC12CCC(c1ccccc1)CC2 (centres undefined) | 8 | . | -2 | . | -1 | -1
CC(=O)Nc1ccc2c(c1)C(=Nc1ccccc1)c1ccccc1-2 | 2 | 0 | 9 | 20 | -7 | -11
Cc1cc(Br)cc2c1NC(=O)C2(c1c(C)n(C)n(-c2ccccc2)c1=O)c1c(C)n(C)n(-c2ccccc2)c1=O | -3 | 15 | -2 | -4 | 4 | 0
COc1cccc(Oc2ccc(OC)cc2C(=O)O)c1 | 1 | 3 | 3 | -3 | 6 | 26*
CC(NS(=O)(=O)c1cn(C)c(=O)n(C)c1=O)c1ccccc1 (centres undefined) | 1 | -8 | 6 | -6 | 9 | 24*
CC[C@@H](OP(=O)(O)[C@@H](C)N)C(=O)O | -5 | . | 1 | . | 0 | -1
COc1ccc(NC(C)=O)cc1NC(=O)CSc1nnc(-c2ccccc2)n1N | 0 | -12 | 18 | 6 | 13 | 26*
CCOc1ccc(CNC(=O)CCS(=O)(=O)Cc2ccccc2C)cc1OC | -4 | 1 | -7 | 6 | 7 | 3
SMILES | LEDGF integ inh | ARFGAP1 inh | TDP2 absorb | ASAP1 GAP inh | MBD2 inh | UHRF1 binding
CCOC(=O)CNC(=O)N(C)[C@H]1C[C@H]2c3[nH]c4c(-c5cccc(C)c5)cccc4c3CCN2C(=O)[C@H]1[C@H](C)O | 7 | . | -3 | . | -8 | -2
CC1=C(C#N)C(c2ccc3ncccc3c2)C(C#N)=C(C)N1 | 0 | 5 | -5 | -13 | 8 | 28*
Cc1c(C(=O)Nc2ccc(F)c(F)c2)oc2ccc(S(=O)(=O)N3CCCCC3)cc12 | -3 | -1 | -10 | 2 | 4 | 23*
O=C(Nc1ccc(OCC(F)(F)C(F)F)c(C(F)(F)F)c1)c1ccc(Cl)cc1 | -1 | 10 | 0 | 1 | -2 | 2
Cc1ccc(-c2nnc(NC(=O)COc3ccc(F)cc3Cl)o2)cc1C | -3 | . | -6 | . | -3 | 3
Cc1ccc(NC(=S)NCC2CCN(C(C)c3ccccc3)C2)cc1C (centres undefined) | 1 | -4 | 0 | -5 | 1 | 23*
CC(=O)Nc1ccc(S(=O)(=O)N2CCSC2c2ccco2)cc1 (centres undefined) | 4 | 4 | -6 | -1 | 12 | 27*
O=C(Cc1ccc(S(=O)(=O)N2CCOCC2)s1)Nc1ccccc1Br | 3 | -4 | 0 | -6 | -5 | 29*
Cc1cc(Cl)ccc1NNC(N)=S | 1 | -4 | -3 | 3 | 7 | 22*
COc1cc(OC)c2c(O)c3c(=O)cc(C)oc3c(-c3c(OC)cc4cc5c(c(O)c4c3O)C(=O)CC(C)(O)O5)c2c1 (centres undefined) | 2 | . | 2 | . | 7 | 3
CSc1cccc(NC(=S)N(CCCN2CCC(C)CC2)Cc2cccs2)c1 | 0 | 9 | 7 | 0 | 4 | 28*
COc1ccc(-c2noc(C3CCCN(C(=O)Nc4cccc(C)c4)C3)n2)cc1 (centres undefined) | -5 | . | -4 | . | -1 | 6
O=C(NCc1ccccc1Cl)c1cccc(NC2=NC3CS(=O)(=O)CC3S2)c1 (centres undefined) | -1 | 3 | -1 | 4 | -2 | -3
CC(C)C[C@@H](CN1CCC[C@@H]1CN1C(=O)C(=O)NC[C@@H]1Cc1ccccc1)N1C[C@H](Cc2ccccc2)N(CC2CCCCC2)C(=O)C1=O | -3 | -3 | 2 | 1 | 4 | 54*
CCOCc1nnc(NC(=O)CS(=O)(=O)c2ccc(C)cc2)s1 | -3 | -2 | 8 | 0 | 0 | 26*

From PubChem BioAssay
